# MPTP inh: blocks calcium-induced mitochondrial swelling | isolated mouse mitochondria, Ca2+ swelling absorbance, 30 min | inhibition, % at 10 µM | 1.4% of 360,000 active | AID 602449;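 active = inhibition of 50% or more, scaled per plate between neutral and stimulator controls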;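 note: 0% = DMSO wells given calcium and 100% = 1 mM EGTA wells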
# MC4R ag barr: human MC4R agonism via beta-arrestin; P32245; U2OS MC4R beta-arrestin complementation, luminescence; percent of melanotan II response, DMSO zero; activation, % at 8.9 µM; 0.98% of 360,000 active;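 active = activation above a per-plate cutoff, the mean activation of sample wells on that plate plus 3 SD, cut at about 8% in these data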
# SMARCA2 activ: SMARCA2 function activation, primary screen; 1% of 370,000 active; MG213 cells, MMTV-luciferase reporter, dexamethasone, overnight; AID 652017; activation, % at 9.1 µM; in the data active = activation above about 7.8%;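 note: 0% = vehicle wells and 100% = reference activator wells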
# MC4R antagonist: antagonists of human melanocortin 4 receptor (MC4R); P32245; 0.48% of 360,000 active; MC4R-expressing cells, MTII-stimulated cAMP, LANCE TR-FRET; inhibition, % at 6.5 µM;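 active = inhibition above its plate's cutoff, the mean of tested wells on that plate plus 3 SD, cut at about 29% in these data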;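 note: 0% = Melanotan II alone and 100% = Melanotan II plus saturating MCL0020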
#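 System: U2OS cells stably expressing human melanocortin 4 receptor (MC4R). Reagent: Melanotan II challenge after compound preincubation. Doses: 6.5 µM. Times: 30-min compound, 1-h challenge, 1-h detection, room temperature. Measured by: TR-FRET with Eu-cAMP and labeled anti-cAMP, 671 nm. Replicates: singlicate.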
# ATG4B inh: blocks human ATG4B protease cleavage of LC3 substrate | 0.51% of 340,000 active | ATG4B cleavage of LC3-PLA2, NBD-HPC fluorescence, 1 h | inhibition, % at 8.33 µM; in the data active = inhibition above about 40%
# Target sequence (Q9Y4P1 whole entry, looked up): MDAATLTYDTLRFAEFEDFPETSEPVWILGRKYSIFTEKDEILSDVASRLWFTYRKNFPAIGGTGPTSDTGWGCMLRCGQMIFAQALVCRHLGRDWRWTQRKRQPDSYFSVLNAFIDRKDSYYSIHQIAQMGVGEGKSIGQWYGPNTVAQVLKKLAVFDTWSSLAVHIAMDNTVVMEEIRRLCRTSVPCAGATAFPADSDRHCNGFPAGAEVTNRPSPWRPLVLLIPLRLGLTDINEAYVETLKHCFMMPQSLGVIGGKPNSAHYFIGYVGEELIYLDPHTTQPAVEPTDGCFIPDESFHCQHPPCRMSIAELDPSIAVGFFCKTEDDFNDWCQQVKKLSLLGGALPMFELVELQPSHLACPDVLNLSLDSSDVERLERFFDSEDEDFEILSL
# MC4R barr ag: human MC4R beta-arrestin agonism confirmation; 31% of 2,400 active; shares compounds with MC4R ag barr; activation, % at 8.9 µM; AID 602192; U2OS MC4R beta-arrestin recruitment, luminescence; scaled DMSO 0%, Melanotan II 100%;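 active = mean activation across replicates above the hit cutoff set in the earlier primary screen, cut at about 8% in these data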
# MOR-DOR barr ag: counter-screen for MC4R agonists: agonists of mu-delta opioid heterodimer; activation, % at 9.2 µM; 5.8% of 2,400 active; U2OS PathHunter beta-arrestin, beta-gal luminescence; percent of deltorphin B response, DMSO zero; shares compounds with MC4R ag barr;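 active = mean activation across replicates exceeds the hit threshold derived in the earlier primary screen, cut at about 18% in these data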;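 note: 100% = deltorphin B at 0.9 µM final and 0% = DMSO alone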
# Starred values were filed as active, the others as inactive; x = no result shown. Rows were chosen to be rich in hits. Some 4.1% of all compounds tested hit in one or more screens of this group.
SMILES,MPTP inh,MC4R ag barr,SMARCA2 activ,MC4R antagonist,ATG4B inh,MC4R barr ag,MOR-DOR barr ag
COC(=O)/C(C#N)=C/c1c(N2CCN(c3ccccc3)CC2)nc2ccccn2c1=O,-1,-1,3,12,3,x,x
O=C(O)COCC(=O)N1CCN(c2cc(C(F)(F)F)nc3ccccc23)CC1,1,-1,4,1,-6,x,x
Cc1ccc(O)c(C(=O)/C=C/c2ccc3c(c2)OCCCO3)c1,2,23*,1,-3,1,24*,5
COc1cc2c3nnc(-c4ccc(F)cc4)c-3cn(Cc3ccc(F)cc3)c2cc1OC,3,1,5,13,-2,x,x
CN(C)CC1CCCCC1OC(=O)c1ccc(Br)cc1 (centres undefined),12,-1,-2,1,2,x,x
COCCn1c(C)cc(C(=O)Cn2nc(C(=O)O)c3ccccc3c2=O)c1C,-1,-1,4,-10,-8,x,x
Oc1cc(OCc2ccccc2)ccc1-c1[nH]ncc1-c1ccccc1,20,13*,-4,4,16,5,16
O=C(Oc1ccc(NC(=O)c2cc3c(cc2Br)OCO3)cc1)c1ccccc1,-2,14*,-3,5,3,6,6
C/C(=N\Nc1nc2ccccc2[nH]1)c1ccc2c(c1)OCCO2,-2,9.8*,-3,5,-15,6,5
Cc1ccc(NC(=O)c2nc[nH]c2C(=O)Nc2ccccc2F)cc1,1,16*,4,0,x,-1,2
COCc1cc(N2CCNC[C@@H]2C)ccc1N1CCN(Cc2ccccc2)[C@H](C)C1,x,x,2,x,x,x,x
COc1ccc(CNCC#CC2=CCCCC2)c(OC)c1,x,x,1,x,x,x,x
Cc1cc(C)c(C#N)c(SCC(=O)Nc2nnc(-c3ccccc3)s2)n1,4,16*,-3,0,-10,2,4
COc1cc(/C=C/C(=O)OCC(=O)Nc2cc(C(F)(F)F)ccc2N2CCOCC2)ccc1O,4,24*,-1,3,-13,5,15
COc1cccc(/C=C2\CC3(OC(=O)C4CCCC4)CCCN2C3)c1 (centres undefined),x,x,-4,x,x,x,x
O=C(COc1cccc2ccccc12)N/N=C/C=C/c1ccccc1,5,9.7*,-3,3,2,4,6
O=C(N[C@@H](Cc1cccnc1)C(=O)N1CCC[C@H]1C(=O)NCCc1ccccc1Cl)c1ccccc1,x,x,-2,x,x,x,x
Nc1nonc1-n1nnc(C(=O)N/N=C/c2ccc(OCc3ccccc3)cc2)c1CNc1ccccc1,4,25*,-1,8,2,5,3
COC(=O)[C@]12C[C@H](CC(=O)NCC34CC5CC(CC(C5)C3)C4)C(=O)N(Cc3ccco3)C1=C[C@H](C1CCCC1)O[C@@H]2C,x,x,-2,x,x,x,x
NC1=[N+](Cc2ccccc2)C[C@H]2C(=C3CCCC[C@H]3n3c(=O)n(-c4ccccc4)c(=O)n32)N1,x,x,-1,x,x,x,x
N#Cc1cc(C(=O)c2ccccc2OCC(=O)Nc2ccccc2Cl)cn(C2CCCCC2)c1=O,1,-2,-5,1,4,x,x
COc1cccc(-c2cc(NC(C)=O)c3ncc(-c4ccc(OC)c(OC)c4)n3c2)c1,0,17*,0,6,x,11*,3
CC1CC(C)(C)N(C(=O)CN2CCN(C)CC2)c2ccccc21 (centres undefined),0,1,-1,6,1,x,x
Cc1cc(NC(=O)c2cccs2)n(-c2nc3ccccc3[nH]2)n1,6,12*,0,4,-5,-1,2
CC1CCC(C(C)C)C(OC(=O)CSc2nc(N)cc(=O)[nH]2)C1 (centres undefined),-2,-1,0,21,8,x,x
SMILES,MPTP inh,MC4R ag barr,SMARCA2 activ,MC4R antagonist,ATG4B inh,MC4R barr ag,MOR-DOR barr ag
O=C(O)c1ccc(N=N/C(=N\Nc2ccc(C(=O)O)cc2)c2ccccc2)cc1,3,-4,5,0,7,x,x
COc1ccc(OCC(=O)Nc2cc3oc4ccccc4c3cc2OC)cc1,1,38*,x,-7,-4,12*,14
Nc1ccn([C@@H]2O[C@H](C(=O)N3CCN(CCO)CC3)[C@@H](O)[C@H]2O)c(=O)n1,x,x,1,x,x,x,x
O=C1CCc2cc(S(=O)(=O)N3CCN(c4ccc(F)cc4)CC3)cc3c2N1CC3,0,13*,-1,-4,-3,3,4
CCSc1nnc(NC(=O)c2csc3c2CCCC3)s1,-1,15*,-3,0,5,27*,15
O=C(Nc1ccccc1)c1ccc(OC(=O)c2ccccc2)cc1,0,9.8*,0,-2,1,5,2
CCCCCc1ccc(OCCCC[n+]2cccc(C)c2)c(CCCCC)c1,10,16*,-10,11,17,13*,6
Cc1nc(-c2cccnc2)sc1C(=O)N/N=C/c1ccccc1Cl,0,11*,0,-7,5,-1,4
CC1=CC(C)(C)n2c(O)c(N=NC(N)=S)c3cc(C)cc1c32,11,16*,-3,-2,-1,14*,5
COC(=O)[C@]12C[C@H](CC(=O)NCc3cccc4ccccc34)C(=O)N(Cc3ccc(Cl)cc3Cl)C1=C[C@H](C(C)C)O[C@@H]2C1CC1,x,x,0,x,x,x,x
CCOC(=O)C1=CCN(S(=O)(=O)c2ccc(Br)cc2)C1c1cccc(F)c1 (centres undefined),x,x,-5,x,x,x,x
COC(=O)C1CN(C2CCCC2)CCS(=O)(=O)N1Cc1ccc(OC)cc1 (centres undefined),x,x,1,x,x,x,x
Cc1ccc(N2C(=O)/C(=C/c3ccco3)SC2=S)cc1,2,23*,2,-1,-14,4,5
CCOCc1c(C(=O)OCC(=O)NCc2ccc(F)cc2)oc2ccccc12,-2,14*,3,5,-11,2,3
COc1ccc(Nc2nc(-c3cc4cccc(OC)c4oc3=O)cs2)cc1,4,20*,-1,-3,-7,5,5
C[C@@H]1CCN(C2CC2)S(=O)(=O)c2c(cccc2N2CC[C@@H](N(C)C)C2)O1,x,x,1,x,x,x,x
O=[N+]([O-])c1ccc(O)c(C=NNc2ccc(S(=O)(=O)O)cc2)c1,-1,-1,-2,-6,0,x,x
C/C(=N\Nc1nc2ccccc2[nH]1)c1ccc2c(c1)OCO2,-1,15*,-3,-3,-12,5,6
Cc1ccc(NC(=O)c2ccc(OC(=O)CCN3C(=O)c4ccccc4C3=O)cc2)cc1,-1,12*,3,6,15,2,3
C[C@@H]1CN(C(=O)OC(C)(C)C)CCN1c1ccc(N2CCN(Cc3ccccc3)[C@@H](C)C2)c(C#N)c1,x,x,-7,x,x,x,x
CCOC(=O)N[C@H](C(=O)N1CCC[C@H]1C(=O)NCCc1ccccc1Cl)C1CCCCC1,x,x,0,x,x,x,x
O=C(O)c1nn(CCOc2ccc(Cl)cc2Cl)c(=O)c2ccccc12,-3,18*,2,0,-7,0,6
